In ChEMBL document CHEMBL4613249, “Serendipitous Discovery of Leucine and Methionine Depletion Agents during the Search for Polyamine Transport Inhibitors” (J Med Chem, 2020) one finds Activity, inhibition and IC50 data, which are given here for one molecule.

For data set [1], the target named is Large neutral amino acids transporter small subunit 1 (Homo sapiens) (UniProt Q01650). The data set can be described thus: Inhibition of LAT1-mediated amino acid transport in human L3.6PL cells assessed as reduction in intracellular leucine level by measuring leucine level per mg protein in cell lysate at 5 uM measured after 72 hrs by LCMS analysis (reference value: 232 +/- 10 pmol/mg). Type of data set: cell-based. In outline:
(§1)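 L3.6pl cells (50,000 cells/mL, 10 mL, 1 mM aminoguanidine) were seeded in poly-lysine-treated 9 cm dishes and incubated overnight at 37°C. They were then dosed with compound at 2, 5 or 7 μM from PBS stocks (2, 5, 7 mM) and incubated 72 h. Runs were done in triplicate, with amino acid levels per mg protein.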

Data set [2] in a line: Toxicity in mouse at 1 mg/kg, ip measured over 24 hrs. Type of data set: organism-based. The following applies: in vivo.
In data set [3] the target is Large neutral amino acids transporter small subunit 1 (Homo sapiens) (UniProt Q01650). Briefly: Inhibition of LAT1-mediated [3H]-leucine uptake in human L3.6PL cells at 2 to 7 uM preincubated for 24 hrs at 37 degree C followed by HBBS addition and compound washout and subsequent compound dosing measured after 30 mins by scintillation counter method. It is filed as cell-based. In outline: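 L3.6pl cells were preincubated 24 h at 37°C with compound, washed and placed in HBSS. Compound was then added back just before ³H-leucine, followed by a 30 min incubation at 37°C. After cold washes, radioactivity was counted and normalized to μg protein.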

The subject of data set [4] is L3.6pl. Briefly: Effect on polyamine level in human L3.6PL cells assessed as decrease in intracellular putrescine level at 1 uM measured after 72 hrs in presence of amine oxidase suppressor aminoguanidine and Ant-44 by LCMS analysis. Type of data set: functional, cell-based. Summed up: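 L3.6pl cells dosed with Ant-44 fixed at 2 μM plus increasing compound for 72 h at 37°C. Intracellular polyamines and Ant-44 given as nmol/mg protein, in duplicate, with a parallel untreated control.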

For the next data set, the system named is CHO-MG. The data set can be described thus: Cytotoxicity against CHO-MG cells assessed as reduction in cell viability after 48 hrs by MTS assay. Type of data set: cell-based. The note with it: Cricetulus griseus. Summed up: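 Cells in RPMI 1640 with 10% FBS, 1% penicillin/streptomycin, 37°C, 5% CO2, with aminoguanidine (1 mM for CHO K1 and CHO-MG, 250 μM for L3.6pl). Plated overnight at 1000 cells/well (CHO lines) or 500 cells/well (L3.6pl). Compound in PBS added, 48 h exposure. Growth read as MTS formazan absorbance at 490 nm. IC50 is the dose giving 50% relative growth versus untreated control. Run twice in triplicate.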
(Tetrazolium dyes change colour on reduction, which living cells bring about.)

Data set [5] deals with L3.6pl. The data set can be described thus: Effect on polyamine level in human L3.6PL cells assessed as ornithine level per mg protein in supernatant at 2 uM measured after 72 hrs in presence of amine oxidase suppressor aminoguanidine by LCMS analysis (reference value: 10588 +/- 3212 pmol/mg). It is filed as functional.
The subject of data set [6] is L3.6pl. The data set can be described thus: Effect on polyamine level in human L3.6PL cells assessed as decrease in intracellular spermine level at 7 uM measured after 72 hrs in presence of amine oxidase suppressor aminoguanidine by LCMS analysis relative to control. Further details: scale not given: the % may be the effect or the level left. Type of data set: functional. In outline: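 L3.6pl cells, 50,000 cells/mL in 10 mL per Petri dish with 1 mM aminoguanidine, plated overnight. Dosed with compound at 2, 5 or 7 μM from PBS stocks, then 72 h at 37°C. Intracellular polyamines measured by N-dansylation and HPLC, in duplicate, as nmol/mg protein against a parallel untreated control.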

Data set [7] deals with Large neutral amino acids transporter small subunit 1 (Homo sapiens) (UniProt Q01650). Briefly: Inhibition of LAT1-mediated amino acid transport in human L3.6PL cells assessed as reduction in intracellular leucine level by measuring leucine level per mg protein in cell lysate at 2 uM measured after 72 hrs by LCMS analysis (reference value: 232 +/- 10 pmol/mg). Type of data set: cell-based. Summed up: as §1

The test system of data set [8] is L3.6pl. The data set can be described thus: Effect on polyamine level in human L3.6PL cells assessed as acetyl spermidine level per mg protein in supernatant at 2 uM measured after 72 hrs in presence of amine oxidase suppressor aminoguanidine by LCMS analysis (reference value: 1936 +/- 1365 pmol/mg). Type of data set: functional.
Data set [9] addresses Large neutral amino acids transporter small subunit 1 (Homo sapiens) (UniProt Q01650). Briefly: Induction of LAT1-mediated polyamine efflux in human L3.6PL cells assessed as increase in [3H]leucine efflux at 60 uM measured after 30 mins at 37 degC by scintillation counting method. Type of data set: cell-based. Summed up: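 L3.6pl cells preloaded 5 min at 37°C with 3H-leucine and washed three times with cold HBSS. Compound (60 μM) given alone for 30 min at 37°C. Radioactivity of released 3H-leucine counted in the supernatant. Untreated and 100 μM unlabeled leucine lanes set the efflux range.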

Structures are written as SMILES. Activity calls are given as the source filed them. The calls are words filed in the database; no cut-off is given here.

Chain of Large neutral amino acids transporter small subunit 1 (Homo sapiens) (Q01650 whole entry): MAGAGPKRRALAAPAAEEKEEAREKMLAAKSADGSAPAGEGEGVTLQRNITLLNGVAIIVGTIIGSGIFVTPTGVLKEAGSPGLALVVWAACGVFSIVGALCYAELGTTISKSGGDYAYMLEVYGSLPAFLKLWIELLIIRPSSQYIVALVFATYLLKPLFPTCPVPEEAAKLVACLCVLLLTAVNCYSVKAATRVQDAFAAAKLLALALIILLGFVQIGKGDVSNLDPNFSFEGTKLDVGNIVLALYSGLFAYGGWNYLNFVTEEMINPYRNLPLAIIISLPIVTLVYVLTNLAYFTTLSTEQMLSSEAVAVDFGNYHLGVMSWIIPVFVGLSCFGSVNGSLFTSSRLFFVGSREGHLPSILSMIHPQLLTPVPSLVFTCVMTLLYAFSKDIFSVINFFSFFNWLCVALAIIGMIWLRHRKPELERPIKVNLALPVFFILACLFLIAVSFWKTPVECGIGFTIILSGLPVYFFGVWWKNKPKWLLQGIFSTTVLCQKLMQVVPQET

The term IC50 denotes the concentration that gives 50% inhibition. Consider `CC(C)CCN1CCN([C@@H](CNCc2ccccc2)CC2CCCCC2)C[C@@H]1CC(C)C`, for which the Activity in data set [1] is 94 pmol/mg; in data set [2] it was “Non-Toxic”; in the data set on L3.6pl [5], 9249 pmol/mg; with L3.6pl [6], 30%; in data set [7], 152 pmol/mg; with L3.6pl [8] it was 1649 pmol/mg. Moreover, the inhibition result in data set [3] is “inactive”. Besides, the result (in the data set with L3.6pl [4]; in data set [9]) was Active. The IC50 in the data set with CHO-MG came to 8.93 µM.
